≈ marks a conversion by molar mass, not a printed value.
Key:
[1] = In vivo safety: body weight, H&E histology, blood biochemistry; parameters: species or system BALB/c nude mice; details: 10 mg·kg^−1 i.v.
Outline: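 MCF-7 xenografts in BALB/c nude mice: 1×10^6 cells s.c. (alar region), randomised at 100–200 mm3 (n = 6/group). Untreated normal group also included. Body weight recorded every 2 days for 16 days. Day 16: serum ALT, AST, BUN, CRE measured; organs formalin-fixed, paraffin-embedded and H&E-stained.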

[2] = Aqueous solubility in PBS; assay type: physicochemical; details: pH = 7.4
[3] = in PBS; cited from earlier work
[4] = free CPT; cited from earlier work

| SMILES | body weights compared to PBS ([1]; MCF-7 tumor-bearing nude mice, p < 0.05) | creatinine (CRE) level compared with the normal group ([1]; day 16, p < 0.001, n = 6) | blood urea nitrogen (BUN) level compared with the normal group ([1]; day 16, p < 0.05, n = 6) | H&E staining of kidney ([1]; characteristic of acute kidney injury) | aqueous solubility [2] [µg/mL] | CPT lactone form remained at equilibrium [3] [%] | half-life of lactone ring hydrolysis [3] [min] | blood circulation half-life (t1/2) [4] [min] |
| --- | --- | --- | --- | --- | --- | --- | --- | --- |
| CCc1c2c(nc3ccc(OC(=O)N4CCC(N5CCCCC5)CC4)cc13)-c1cc3c(c(=O)n1C2)COC(=O)[C@]3(O)CC [IR, irinotecan] | reduced observably | increased obviously | increased obviously | obvious interstitial inflammatory cell infiltration | – | – | – | – |
| CC[C@@]1(O)C(=O)OCc2c1cc1n(c2=O)Cc2cc3ccccc3nc2-1 [CPT, camptothecin] | – | – | – | – | 3 (≈ 8.61 µM) | 17 | 24 | 9.9 ± 8.04 |
